The text below walks through data of PubChem BioAssay AID602159 (Southern Research Specialized Biocontainment Screening …, 2011).

The subject of this assay is HEp-2 RSV CPE, time of addition, CellTiter-Glo viability. Description: stage of RSV life cycle blocked in HEp-2 – cell-based, set 2, mechanism study for RSV inhibitor project, late-stage follow-up (AID 602159). As to conditions: at 25 µM, stronger effect = higher value. A digest of the protocol: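 Material: HEp-2 cell monolayers infected with respiratory syncytial virus | Reagent: RSV Long, MOI 0.12 | Dosing: 25 µM single dose, 0.5% DMSO | Schedule: Compound dosing 1 h pre- to 24 h post-infection, six-day incubation | Technique: CellTiter-Glo luminescence | Read-out: % cell viability per addition time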

[1] abbreviates: measured here: added 1 h before infection.
Where [2] appears, read: measured here: added 1 h post infection.
The mark [3] stands for this setting: measured here: added 12 h post infection.
Where [4] appears, read: measured here: added 24 h post infection.

Structures are written as SMILES.

As for `COCCCNC(=O)c1ccc(Cn2c(=O)c3ccccc3n(Cc3ccc(C(C)C)cc3)c2=O)cc1`, the viability (added at infection) was 44%. Also, where the note is “added 21 h post infection”, the viability amounted to 38.8%. Also, the viability under setting [1] is 49.5%. In addition, the viability under setting [2] stood at 42.9%. This molecule also returned a viability under setting [3] of 43.8%. Under setting [4], this molecule had a viability of 31.1%.

On to `COCCCNC(=O)c1ccc(Cn2c(=O)c3ccccc3n(Cc3ccc([N+](=O)[O-])cc3)c2=O)cc1`, for which the viability (added at infection) was 72.1%. The same molecule yielded a viability (added 21 h post infection) of 80.1%. The molecule also registered a viability under setting [1] of 52.3%. The viability under setting [2] turned out to be 70.2%. The molecule further showed a viability under setting [3] of 81.9%. The molecule also returned a viability under setting [4] of 68%.

For `CN(C)c1ccc(Cn2c(=O)n(Cc3ccc(C(=O)NCC4COC4)cc3)c(=O)c3ccccc32)cc1`, the viability (added at infection) is 91.3%. The viability (added 21 h post infection) came out at 96.4%. The molecule further came in with a viability under setting [1] of 90.1%. Further, the viability under setting [2] is 91.6%. In addition, the viability under setting [3] was 73.2%. The molecule also came in with a viability under setting [4] of 78.7%.

For orientation: viability means the share of living cells, or the viability signal relative to a control.
